# Screening results: PubChem, The Scripps Research Institute Molecular Screening Center
# TAAR1 antag – antagonists of human TAAR1. 1.5% of 360,000 active. inhibition, % at 3 µM. Q96RJ0. CHO RD-HGA16 TAAR1, Fluo-8 calcium fluorescence, antagonist. AID 624466;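 active means inhibition above a per-plate cutoff, the mean inhibition of test compounds on that plate plus 3 SD, cut at about 49% in these data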
# Target sequence (Q96RJ0 whole entry, looked up): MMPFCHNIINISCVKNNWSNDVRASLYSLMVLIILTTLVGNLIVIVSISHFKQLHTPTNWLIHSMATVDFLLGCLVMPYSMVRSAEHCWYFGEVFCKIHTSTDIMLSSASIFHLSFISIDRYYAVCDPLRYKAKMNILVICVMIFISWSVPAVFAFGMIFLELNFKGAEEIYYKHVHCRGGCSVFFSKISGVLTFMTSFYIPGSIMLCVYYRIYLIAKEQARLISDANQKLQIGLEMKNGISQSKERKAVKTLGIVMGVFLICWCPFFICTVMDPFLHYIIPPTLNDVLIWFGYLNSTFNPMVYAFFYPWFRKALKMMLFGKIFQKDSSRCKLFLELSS
#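 Assay system: CHO-derived RD-HGA16 cells stably expressing human TAAR1 plus Gα16. Timing: 140 s kinetic read after compound, 140 s after agonist. Technique: kinetic Fluo-8 calcium fluorescence measurement. Measure: % inhibition of agonist calcium response.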
# TAAR1 ag – agonists of human TAAR1 | CHO RD-HGA16 TAAR1, Fluo-8 calcium fluorescence; vehicle wells 0%, saturating PEA agonist 100% | AID 624467 | 0.99% of 360,000 active | activation, % at 3 µM | Q96RJ0;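 active means activation above the mean activation of all test compounds in the run plus 3 SD, cut at about 38% in these data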
#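 Signal – calcium-sensitive Fluo-8 signal, excitation 470-495, emission 515-575 nm · System – RD-HGA16 (CHO) cells co-expressing Gα16 and hTAAR1 · Incubation – 17-24 h seeding, 75 min 37 °C dye, 30 min RT · Compound dosing – 3 µM single concentration · Repeats – no replicates (n 1)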
# OX1R antag-1 – blocks the human orexin 1 receptor; inhibition, % at 5 µM; O43613; CHO/OX1R cells, Fluo-8 calcium fluorescence, orexin A; 0.43% of 330,000 active;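 active means inhibition above its plate's threshold, mean inhibition of all tested compounds on the plate plus 3 SD, cut at about 37% in these data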
# GPR7 antagonist – blocks human GPR7 receptor signaling | GPR7-expressing cells, fluorescence antagonist assay | inhibition, % at 4.4 µM | 1.1% of 290,000 active; in the data active means inhibition above about 16%, passing the limit was not always enough;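 further: cells stimulated with the agonist NPW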
# Target sequence (P48145 whole entry, looked up): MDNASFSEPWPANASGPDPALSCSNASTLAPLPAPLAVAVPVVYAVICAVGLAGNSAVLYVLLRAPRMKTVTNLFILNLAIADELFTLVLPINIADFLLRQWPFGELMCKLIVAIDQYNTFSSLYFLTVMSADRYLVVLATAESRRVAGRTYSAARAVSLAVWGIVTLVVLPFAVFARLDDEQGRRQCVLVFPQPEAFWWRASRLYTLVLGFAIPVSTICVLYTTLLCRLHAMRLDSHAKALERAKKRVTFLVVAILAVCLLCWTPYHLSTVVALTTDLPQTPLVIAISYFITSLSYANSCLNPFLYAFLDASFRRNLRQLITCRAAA
# CHO parental Ca – counter-screen for OX1R antagonists: effect in parental CHO cells; inhibition, % at 5.6 µM; parental CHO-K1, ATP-induced calcium, Fluo-8 fluorescence; 0.63% of 330,000 active; AID 463079;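 active means inhibition above that plate's mean sample inhibition plus 3 SD, cut at about 26% in these data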
#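 test system = CHO parental line | reagent = ATP stimulus | measured by = intracellular calcium via Fluo-8 no-wash fluorescent dye | control set = ATP and no-ATP DMSO wells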
# OX1R antag-2 – OX1R (human) antagonism; OX1R-expressing cells, FRET antagonist read-out; inhibition, % at 6.6 µM; 1.8% of 330,000 active; AID 485270; in the data active means inhibition mostly above about 38%, no sharp cut-off; inactive means mostly below about 40%
# nonsel antag count – nonselective antagonist in TAAR1 antagonist counter-screen. shares compounds with TAAR1 antag. counterscreen cell line, calcium fluorescence, antagonist mode. inhibition, % at 3 µM. 77% of 2,400 active. AID 651780; in the data active means inhibition above about 22%;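 further: CHO-Ga16 host cells stimulated with ATP at an EC80 level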
# TAAR1 ant conf – human TAAR1 antagonism, confirmed. shares compounds with TAAR1 antag. 40% of 2,400 active. AID 651785. inhibition, % at 3 µM. TAAR1-expressing cells, fluorescence antagonist read-out; in the data active means inhibition above about 49%;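 further: CHO-Ga16 host cells challenged with agonist PEA near its EC80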
# Ga16 ag counter – nonselective Ga16 agonist in TAAR1 antagonist counter-screen; shares compounds with TAAR1 antag; Ga16-expressing cells, calcium fluorescence, agonist counterscreen; activation, % at 3 µM; 18% of 2,400 active; in the data active means activation above about 12%
# TAAR1 ag counter – counter-screen for human TAAR1 antagonists: TAAR1 agonists; hTAAR1 cell line, fluorescence activation, agonist mode; 2% of 2,400 active; shares compounds with TAAR1 antag; activation, % at 3 µM; AID 651955; in the data active means activation above about 37%;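 further: CHO cells stably expressing TAAR1 with calcium dye readout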
# Numbers stand for hits; 0 = inactive; - = not tested or not shown. In the library only some 4.5% were active in any assay of this set; here they are far more common.
SMILES,TAAR1 antag,TAAR1 ag,OX1R antag-1,GPR7 antagonist,CHO parental Ca,OX1R antag-2,nonsel antag count,TAAR1 ant conf,Ga16 ag counter,TAAR1 ag counter
CC(C)CN(CC(C)C)S(=O)(=O)N1CCC(C(=O)NCc2ccco2)CC1,0,0,0,0,0,0,-,-,-,-
O=C1O[C@@H](c2ccccc2)C[C@@H](O)[C@H](O)CCCCc2ccccc21,0,0,-,-,-,-,-,-,-,-
CC[C@@]1(C(=O)OC)N[C@H](CN(C)C(=O)Nc2ccc(F)cc2)[C@@H]2C(=O)N(Cc3ccccc3)C(=O)[C@@H]21,0,0,0,-,0,0,-,-,-,-
COc1cc(-c2cc(C(=O)OCC(=O)NC3CC3)c3ccccc3n2)cc(OC)c1OC,67.5,0,0,-,0,0,26.9,0,0,0
CC(C)(CO)NS(=O)(=O)c1ccc2c(c1)C(=O)c1cc(S(=O)(=O)NC(C)(C)CO)ccc1-2,0,0,0,0,0,0,-,-,-,-
COc1ccc(C(=O)CC(C(=O)O)c2ccc(OC)c(OC)c2)cc1OC (stereo not drawn),0,0,-,-,-,-,-,-,-,-
O=C(NCCN1C(=O)S/C(=C\c2ccccc2)C1=O)C1CCN(S(=O)(=O)c2cccs2)CC1,67,0,0,0,0,0,46,52,15,0
Cc1cccc(N(C)S(=O)(=O)c2c[nH]c3ccc([N+](=O)[O-])cc23)c1,57,0,0,0,0,0,32,0,0,0
Cc1cccc(NC(=S)N(C)C)c1C,0,0,0,0,0,0,-,-,-,-
Cc1cc(Nc2cc(Cl)cc(Cl)c2)cc(=O)n1-c1cc(Cl)cc(Cl)c1,0,0,-,-,-,-,-,-,-,-
CC(=O)c1cccc(-c2ccnc3c2CC(C(=O)Nc2cccc(NS(C)(=O)=O)c2)O3)c1 (stereo not drawn),0,0,-,-,-,-,-,-,-,-
Cc1ccc([C@H]2C[C@@H](n3cc(COC(=O)c4ccccc4)nn3)[C@H](O)CN2Cc2cccs2)cc1,0,0,-,-,-,-,-,-,-,-
CC(C)(C)OC(=O)N1CCC[C@H]1C(=O)NCc1ccc(Cl)cc1Cl,0,0,0,0,0,0,-,-,-,-
COc1ccccc1N=CC1=C(O)CC(c2ccccc2)CC1=O (stereo not drawn),0,0,0,0,0,0,-,-,-,-
COc1ccc2cc(C(c3nnnn3C(C)(C)C)N3CCc4ccccc4C3)c(=O)[nH]c2c1 (stereo not drawn),-,-,0,0,0,0,-,-,-,-
CCC1CN(C(=O)N2CCC(C(=O)NCCc3ccccc3OC)CC2)c2ccccc2O1 (stereo not drawn),75,0,0,0,0,0,29,54,0,0
CC(=O)c1cc2c(cc1F)C(C)(C)CCC2(C)C,0,0,-,-,-,-,-,-,-,-
O=C(CN1CCN(c2ccccn2)CC1)Nc1ccc([N+](=O)[O-])cc1C(=O)Nc1ccccc1F,57,0,0,0,0,0,0,0,16,0
CCS(=O)(=O)N1CCC(C(=O)Oc2ccc(Cl)cc2)CC1,0,0,0,0,0,0,-,-,-,-
COc1cc(C2c3cc4c(cc3OC(Nc3ccc(C(=O)O)cc3)C2C)OCO4)cc(OC)c1OC (stereo not drawn),0,0,-,-,-,-,-,-,-,-
COc1ccccc1CNC(=O)c1cc(-c2ccccc2)nn1CC1CC(c2cccnc2)=NO1 (stereo not drawn),53,0,0,-,0,0,0,0,0,0
O=C(CCSCc1ccccc1Cl)NC1CCCCC1,0,0,0,0,0,0,-,-,-,-
C=CC[C@@H](CC(=O)OC(C)(C)C)C(=O)OC[C@H]1CCCN1C(=O)[C@@H](CC=C)CC(=O)N[C@H](CO)Cc1ccccc1,60.9,0,0,-,0,0,35.6,0,0,0
C[C@@H](NC(=O)c1nc[nH]c1C(=O)NCC(=O)OCc1ccccc1)c1ccccc1,67.9,0,0,0,0,0,32.5,54.7,0,0
CCSc1nnc(-c2cccc(S(=O)(=O)N(CC)CC)c2)n1Cc1ccccc1,60,0,0,0,0,0,31,52,0,0
SMILES,TAAR1 antag,TAAR1 ag,OX1R antag-1,GPR7 antagonist,CHO parental Ca,OX1R antag-2,nonsel antag count,TAAR1 ant conf,Ga16 ag counter,TAAR1 ag counter
C[C@@H]1CN(C(=O)OC(C)(C)C)CCN1c1ccc(N2CCN(Cc3ccccc3)[C@@H](C)C2)c(C#N)c1,0,0,-,-,-,-,-,-,-,-
O=C(COc1ccccc1Cl)Nc1nc(-c2ccncc2)cs1,64,0,0,-,0,0,43,58,13,0
C=CCSc1ccccc1C(=O)Nc1ncn[nH]1,0,0,0,0,0,0,-,-,-,-
COc1ccccc1N(CC(=O)NCCSCc1ccc(C)cc1)S(=O)(=O)c1ccccc1,84,0,0,0,0,60,27,51,0,0
CCc1cccc2c(C(=O)COC(=O)c3nn(C)c(=O)c4ccccc34)c[nH]c12,58,0,0,0,0,0,37,0,14,0
CC(C)(C)c1ccc(C(=O)Nc2ccc(NC(=O)c3ccco3)cc2)cc1,58.2,0,0,0,0,0,22.5,0,0,0
CCOC(=O)c1cc(NC(=O)Cc2ccc(S(=O)(=O)N3CCOCC3)s2)cc(C(=O)OCC)c1,76,0,0,-,0,0,29,0,0,0
C/C(=N\NC(=O)COc1ccccc1[N+](=O)[O-])c1cccc(NC(=O)c2ccncc2)c1,86,0,0,0,0,0,38,58,15,0
COc1ccccc1CN(C)C(=O)c1cc(-c2cc(OC)c(OC)c(OC)c2)nc2ccccc12,61.2,0,0,0,0,0,35.3,53.5,0,0
COc1ccc(CCC(=O)NCCS(=O)(=O)N2CCN(c3ccc(OC)cc3)CC2)cc1,62,0,0,0,0,0,29,54,15,0
CCN(CC(=O)Nc1c(C(=O)OC)[nH]c2ccc(Cl)cc12)c1ccc2c(c1)OCO2,60,0,0,0,0,0,27,0,0,0
COc1cccc(-c2cnc3c(NC(C)=O)cc(-c4ccsc4)cn23)c1,73.4,0,-,-,-,-,41.0,66.4,13.5,0
COc1ccc(-c2c(C(=O)c3ccc(Br)cc3)[nH]c(N)c2C(=O)c2ccccc2)cc1OC,60.3,0,-,-,-,-,0,0,0,0
CCOC(=O)c1c(C)[nH]c(C(=O)COC(=O)CNS(=O)(=O)c2ccc(C)cc2)c1C,75,0,0,-,0,0,39,52,0,0
